Bioassay records as filed in PubChem BioAssay.
STEP block: inhibitors of human striatal-enriched phosphatase STEP; actives 0.25% (n = 360,000); recombinant STEP, OMFP fluorogenic substrate, fluorescence; inhibition, % at 20 µM;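 active = inhibition at 20 µM, scaled per plate between control wells, above about 37%, limit read from the data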;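 also: 0% = DMSO with enzyme and substrate and 100% = substrate only without enzyme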
Target sequence (P54829 whole entry, looked up): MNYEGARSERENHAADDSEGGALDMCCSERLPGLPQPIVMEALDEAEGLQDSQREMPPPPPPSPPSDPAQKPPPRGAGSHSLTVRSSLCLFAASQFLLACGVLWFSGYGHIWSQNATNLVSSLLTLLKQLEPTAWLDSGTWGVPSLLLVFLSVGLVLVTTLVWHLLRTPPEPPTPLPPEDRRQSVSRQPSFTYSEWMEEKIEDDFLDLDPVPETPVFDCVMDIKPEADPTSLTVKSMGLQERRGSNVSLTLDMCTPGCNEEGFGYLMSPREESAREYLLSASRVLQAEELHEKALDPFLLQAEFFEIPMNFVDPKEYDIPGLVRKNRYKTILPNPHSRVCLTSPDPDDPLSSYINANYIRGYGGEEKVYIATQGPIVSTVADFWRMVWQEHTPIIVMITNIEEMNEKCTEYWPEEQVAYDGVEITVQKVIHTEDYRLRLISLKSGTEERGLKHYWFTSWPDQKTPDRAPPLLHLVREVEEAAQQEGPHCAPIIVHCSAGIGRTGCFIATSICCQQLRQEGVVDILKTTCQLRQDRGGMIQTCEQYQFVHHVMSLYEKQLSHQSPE
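System: STEP (striatal-enriched tyrosine phosphatase) enzyme, cell-free; medium: Bis-Tris pH 6.0 buffer with DTT, detergent; dosing: 20 µM, 1% DMSO; times: reaction 20 min, ambient temperature; detection: fluorescence, 480/540 nm; read-out basis: normalized % inhibition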
SUMO1-SIM PPI: alters human SUMO1 binding to SIM partners. SUMO1 binding to a labelled peptide, TR-FRET, 1 h. P63165. actives 0.33% (n = 360,000). inhibition, % at 20 µM. AID 602429; in the data active = inhibition above about 37%
Scp-1 inhibitor: Scp-1 (human) phosphatase inhibition. Q9GZU7. Recombinant Scp1, phosphopeptide, malachite green phosphate absorbance. inhibition, % at 20 µM. actives 0.88% (n = 340,000). AID 493091;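 active = inhibition above about 50% at 20 µM, limit read from the data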;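 also: plate controls were DMSO wells with enzyme for no effect and wells lacking enzyme for full effect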
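Test system – truncated SCP-1 phosphatase (76-261aa) · Reagent – Phosphorylated 17-residue peptide substrate · Incubation – 45 min room-temperature reaction, 5 min colour, 30 min stabiliser · Detection – colorimetric phosphate reagent with accelerator and stabiliser, absorbance at 630 nm · Measure – % inhibition at 20 µM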
LMPTP block: LMPTP (human) inhibition | inhibition, % at 20 µM | P24666 | actives 0.22% (n = 360,000) | recombinant LMPTP-A, OMFP fluorogenic substrate, fluorescence intensity;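 active = compounds that cut the enzyme signal by at least half of the control window in the single-dose screen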;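 also: plate controls were DMSO wells with enzyme plus substrate for no effect and substrate without enzyme for full effect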
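Test system: LMPTP-A phosphatase enzyme. Amount: LMPTP-A at 0.625 nM final in the reaction. Reagent: OMFP substrate, 400 µM final. Times: 50 min at room temperature. Signal: endpoint fluorescence intensity from OMFP dephosphorylation. Read-out basis: % inhibition. Benchmarks: no-enzyme and uninhibited controls.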
DNMT1 block: inhibitors of human DNMT1; actives 0.83% (n = 360,000); inhibition (reported as % activation of signal), % at 10 µM; DNMT1 molecular beacon, Hinp1I cleavage, fluorescence; AID 588458; P26358; in the data active = inhibition above about 50%
Scp1 confirm: Scp-1 (human) inhibition, single-dose confirmed; shares compounds with Scp-1 inhibitor; recombinant SCP-1 catalytic domain, phosphate release, malachite green absorbance; actives 61% (n = 2,500); inhibition, % at 20 µM;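 also: plate controls were DMSO with enzyme for no effect and buffer wells lacking enzyme for full effect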
MG interference: interferes with malachite green readout, flagging false Scp-1 hits | shares compounds with Scp-1 inhibitor | apparent inhibition (interference), % at 20 µM | 2,500 tested, under 10 active | AID 540313 | Colorimetric interference counterscreen, malachite green absorbance 630 nm;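 also: compounds added after enzyme reaction finished so only phosphate colour detection is probed; plate controls were DMSO wells with completed Scp-1 reaction for no effect and substrate wells lacking enzyme for full effect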
Scp1 DSF: Scp-1 (human) binding by thermal shift; shares compounds with Scp-1 inhibitor; Recombinant SCP1, Sypro Orange thermal shift Tm; thermal shift relative to vanadate control, % at 40 µM; actives 25% (n = 1,500);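 active = substances whose mean melting-temperature shift, as a percentage of the reference inhibitor's shift, reaches about 5.3%, limit read from the data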;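 also: 0% = Tm of DMSO wells and 100% = Tm with sodium orthovanadate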
* marks the source's active call; other numbers are inactive results; . = no result shown. A selection: hits, their analogues and other compounds. The true share with any hit is near 1.8%.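 The calls were made as follows, unless noted: active = inhibition of at least 30% at 20 µM; inactive = the rest.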

SMILES | STEP block | SUMO1-SIM PPI | Scp-1 inhibitor | LMPTP block | DNMT1 block | Scp1 confirm | MG interference | Scp1 DSF
O=C1NC(=S)SC1=Cc1ccccc1Cl | -1 | 1 | 5 | 2 | 3 | . | . | .
Cc1cc2ccccn2c1C(=O)c1ccc(N/N=C/c2ccc(C(=O)O)cc2)c([N+](=O)[O-])c1 | 99* | 104* | 114* | 8 | 88* | 70* | -19 | 6.4*
CCOC(=O)c1c(NC(=O)C2CCCCC2C(=O)O)sc2c1CCCCC2 (configuration not stated) | 2 | 4 | -8 | 0 | -2 | . | . | .
COc1ccc(C(=O)N/N=C/c2ccc(OC)c(CN3CCCc4ccccc43)c2)cc1 | 4 | -2 | 56* | 3 | -11 | -18 | -13 | .
O=C(O)c1cccc(N2C(=O)C3CC=C(Cl)CC3C2=O)c1 (configuration not stated) | 0 | 13 | 109* | -1 | 42 | 57* | -20 | -23
Cn1nnnc1Sc1ncnc2scc(-c3cccs3)c12 | . | . | 58* | . | . | -3 | -22 | .
Cc1ccc(NC(=O)C2CCCN2S(=O)(=O)c2ccc3c(c2)n(C)c(=O)c(=O)n3C)cc1 (configuration not stated) | -2 | -5 | 7 | -2 | 2 | . | . | .
CCC(NC(=O)Cn1cnc2c(=O)n(C)c(=O)n(C)c21)c1ccccc1 (configuration not stated) | 1 | 1 | 0 | -1 | 1 | -8 | -11 | .
COc1ccc(NC(=O)c2cccs2)cc1 | 1 | -1 | 4 | 1 | 1 | . | . | .
Cc1c(C(=O)O)sc2nc(CSc3ncc(C(F)(F)F)cc3Cl)[nH]c(=O)c12 | 5 | 1 | 97* | 0 | 11 | 49* | -16 | -1
C/C(=N\Nc1ccc(C(F)(F)F)cn1)c1ccc(S(=O)(=O)NCc2ccco2)cc1 | 0 | -2 | 59* | -1 | 3 | -3 | -7 | .
Cc1cccc(N2CCN(C(=O)c3ccc(S(=O)(=O)N(C)c4ccccc4)cc3)CC2)c1C | 0 | -4 | 99* | 4 | -5 | 75* | -17 | -26
CCC1CCc2sc(C(=O)OCC(=O)N(CCOC)c3c(N)n(Cc4ccccc4)c(=O)[nH]c3=O)cc2C1 (configuration not stated) | 2 | 1 | -6 | 2 | -3 | . | . | .
O=C(c1ccc(Br)cc1)N1CCN(Cc2ccccc2)CC1 | 2 | 1 | -2 | -2 | -1 | . | . | .
O=C(NNC(=O)c1ccccc1Br)c1ccc2nc[nH]c2c1 | 18 | 12 | 73* | 5 | 22 | 66* | -10 | 3
COc1ccc(CNC(=O)c2sc(=O)n(Cc3cc(C(C)=O)ccc3OC)c2C)cc1 | -1 | -5 | . | 0 | -3 | . | . | .
CCN(CC)C(=O)C1=C(C)N(Cc2ccc(F)cc2)C(=O)C(CC(=O)NCc2ccco2)C1 (configuration not stated) | -1 | 2 | . | -1 | 5 | . | . | .
O=C(N/N=C/c1cn(-c2cccs2)nc1-c1ccccc1)c1ccccc1O | 0 | 18 | 72* | 4 | -18 | 27 | -24 | .
O=C(Nc1cccc([N+](=O)[O-])c1)c1cnccn1 | 4 | -9 | 58* | 3 | 16 | 56* | -17 | 6.4*
O=C(O)C1=CC[C@@H](c2ccc(Cl)cc2)N(S(=O)(=O)c2ccc(Cl)cc2)C1 | 4 | 5 | -5 | 0 | 0 | . | . | .
CCN(CC)C(=O)C(=O)c1cn(CCOc2ccccc2)c2ccccc12 | -2 | 1 | -10 | -1 | -1 | . | . | .
CC1(C)C(=O)Nc2ccccc2N1C(=O)COc1ccccc1C#N | 3 | 3 | 50* | 5 | 23 | 59* | -12 | 3
O=C(O)c1ccc(-n2cc(-c3cc4ccccc4oc3=O)[nH]c2=S)cc1 | 10 | -3 | 84* | 3 | -2 | 61* | -11 | 1
O=C(N/N=C/c1cc(Cl)cc([N+](=O)[O-])c1O)c1cc(-c2ccccn2)nc2ccccc12 | 15 | 11 | 104* | 0 | -9 | 88* | -10 | 12*
